# L major viab: Leishmania major promastigote growth inhibition | Leishmania major promastigotes, resazurin fluorescence viability | inhibition, % at 10 µM | hit rate 9% among 200,000 | AID 1063; in the data active = inhibition above about 50%;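 note: promastigotes grown with compound for 44 hours at 28 °C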
# CHOP inh: blocks CHOP induction under ER stress; CHO-K1 CHOP-promoter luciferase, tunicamycin-induced, 15-18 h; inhibition, % at 10 µM; hit rate 3.8% among 220,000; AID 2732;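 active = compounds that reduced the stress-induced luciferase reporter signal by more than about 70% of percent inhibition, limit read from the data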;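 note: 0% = tunicamycin plus vehicle and 100% = wells without tunicamycin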
# Dynein cargo inh: dynein cargo transport inhibition; z-score, hits read low; hit rate 0.47% among 220,000; 3617.4 mouse cells, GR-EGFP nuclear translocation imaging; test concentration mostly 20 µM; stimulated with dexamethasone, 1 µM; active compounds read low;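 active = plate z-score of nuclear minus cytoplasmic receptor signal below a set negative limit, without overly bright fluorescence or cell loss, cut at about -3.5 in these data, passing the limit was not always enough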;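 note: z-score of nuclear minus cytoplasmic ring GR-EGFP intensity difference per well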
#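 Also added – dexamethasone, 1.0 µM final · Buffer or medium – tet-free, stripped-serum medium · Schedule – induction 48 h, compound 1 h, agonist 30 min · Detection – formaldehyde fixation, Hoechst nuclear stain, 10x automated fluorescence imaging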
# CHOP UPR activ: activators of apoptotic arm of unfolded protein response (CHOP); CHO-CHOP luciferase reporter, UPR activation, luminescence; percent of tunicamycin response over DMSO baseline; hit rate 0.34% among 330,000; AID 449763; activation, % at 10 µM;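 active = at 10 µM dose, activation of 40% or more, normalized to positive control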;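 note: 100% = tunicamycin at 10 µg/mL and 0% = DMSO alone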
#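 measured by = luciferase luminescence | assay system = CHO-CHOP cells, stable luciferase reporter of PERK-eIF2a-CHOP signalling | amount = 500 reporter cells seeded per well | timing = 6 h compound exposure at 37 °C after overnight seeding | controls = positive tunicamycin 10 µg/mL, negative DMSO alone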
# T cruzi inh: T. cruzi replication inhibition; T. cruzi beta-gal in NIH3T3, luminescence, 90 h; inhibition, % (test concentration not listed); hit rate 1.4% among 300,000;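 active = mean inhibition across valid replicates above about 55%, limit read from the data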;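 note: signal also drops with host cell toxicity which is not excluded here; 0% = plate median of DMSO wells and 100% = zero luminescence signal; higher percent means less beta-gal luminescence so fewer parasites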
#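 Assay system: NIH/3T3 host cells with β-galactosidase reporter T. cruzi; input: 5,000 host fibroblasts per well; compound: single 50 nL compound addition per well in DMSO; timing: ≥90 h infection period, 3 h prior cell attachment; measured by: GalScreen β-gal luminescence, detergent lysis, 60 min; evaluation: percent inhibition of parasite-derived β-gal signal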
# XBP1 UPR activ: adaptive UPR (XBP1) activation; hit rate 0.33% among 330,000; CHO-XBP1 luciferase reporter, IRE1-XBP1 UPR activation, luminescence; percent of tunicamycin response, DMSO as zero; activation, % at 20 µM;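 active = versus positive control, 20 µM dose yields 30% or more activation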;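 note: 100% = tunicamycin at 10 µg/mL and 0% = DMSO only wells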
#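 Test system: CHO-XBP1 luciferase reporter cells | Buffer or medium: Serum-containing F12 medium, 10% FBS | Schedule: 6 h compound exposure at 37 °C, 5% CO2 | Detection: Steady-Glo luciferase glow luminescence, 10 min after reagent addition | Read-out basis: Activation, % of tunicamycin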
# Starred values were filed as active, the others as inactive; x = no result shown. Only a selection was taken, and hits are over-represented in it overall.
SMILES,L major viab,CHOP inh,Dynein cargo inh,CHOP UPR activ,T cruzi inh,XBP1 UPR activ
NC(=O)c1nsc(C(=O)N(c2ccccc2)C(C(=O)NCC2CCCO2)c2cccs2)c1N (configuration not stated),73*,22,-0.31,-2,-8,-1
C=CCN(CC=C)CCOc1ccccc1F,31,19,0.19,-2,-4,1
CCOc1ccc(-c2nnc(-c3ccncc3)o2)cc1OCC,78*,30,0.67,1,-1,2
CSc1nsc(SCC(=O)Nc2nc3ccccc3s2)n1,63*,20,1.1,2,-8,-2
COCC(C)n1c(SC(C)C(=O)NC2CCCCC2C)nc2ccccc2c1=O (configuration not stated),x,x,x,4,-6,-2
COc1ccc(C(=O)C2CCCN(Cc3ccc4nonc4c3)C2)cc1F (configuration not stated),91*,35,-0.57,0,36,-2
CCC(C)c1ccccc1NC(=O)COC(=O)CCc1cc(OC)c(OC)c(OC)c1 (configuration not stated),51*,4,-0.17,2,1,0
O=C1c2ccccc2NC(c2ccc(-c3ccc(Br)cc3)o2)N1O (configuration not stated),99*,63,-0.91,-2,21,1
CCCCN(CC)Cc1ccc(CNC(=O)Nc2ccc(F)cc2)o1,98*,23,-0.13,-1,1,-3
CCSCC1COC(c2cccn2Cc2ccc(C)cc2)=N1 (configuration not stated),6,76*,-0.99,1,0,-2
COc1ccc(-c2cc(C(=O)N3CCN(C(c4ccccc4)c4ccccc4)CC3)no2)cc1OC,94*,2,-0.17,1,22,-2
COC(=O)C1=C(N)Oc2cc(C)n(Cc3cccnc3)c(=O)c2C1c1ccc(OC)c(OC)c1 (configuration not stated),5,-8,0.39,-3,12,-3
CC(C)(C)c1ccc(C(=O)NC2CCS(=O)(=O)C2)cc1 (configuration not stated),x,x,x,4,-7,-2
CC(=O)Nc1ccccc1N(CC(O)Cn1c2ccccc2c2ccccc21)S(=O)(=O)c1ccc(C)cc1 (configuration not stated),64*,30,0.22,1,36,2
C/C(=N\Nc1nnc(-c2ccccc2)c(-c2ccccc2)n1)c1cccc([N+](=O)[O-])c1,2,78*,4,-1,20,0
Cc1cccc(C(=O)NC(=S)N2CCN(C(=S)NC(=O)c3cccc(C)c3)CC2)c1,73*,43,0.79,3,5,1
CCOC(=O)c1ccccc1NC(=O)c1ccc(F)cc1,-2,59,0.57,0,10,-3
CN1/C(=C\C(=O)c2cncc(Br)c2)C(C)(C)c2ccccc21,91*,49,-0.034,5,44,1
COCCCn1c(SCC(=O)Nc2ccc(C)cc2)nc2ccccc2c1=O,4,7,2,-1,11,-2
COc1ccc(NC(=S)N2CCC(C(=O)N3CCCCCC3)CC2)cc1,-7,-31,-0.2,-2,17,-1
Cc1onc(-c2ccccc2Cl)c1C(=O)N1CCN(c2nc3ccccc3s2)CC1,51*,2,2.6,1,13,-1
COc1ccc(CCNc2nc(N3CCOCC3)nc(N3CCOCC3)n2)cc1OC,17,10,1.4,0,8,-4
OCCN1CCN(c2ncnc3c2sc2nc(N4CCOCC4)c4c(c23)CCC4)CC1,29,16,1.3,-3,60*,6
COc1ccc(NC(=O)c2cc3ccccc3cc2OC)cc1,x,x,x,7,9,3
CC1CCCN(C(=O)Cn2nnc(-c3ccccc3F)n2)C1 (configuration not stated),x,x,x,2,-3,-4
SMILES,L major viab,CHOP inh,Dynein cargo inh,CHOP UPR activ,T cruzi inh,XBP1 UPR activ
COc1ccc(C(=O)N/N=C/c2c[nH]c3ccccc23)cc1,x,x,x,4,2,-3
CC(C1CCN(Cc2cn(C)nc2-c2cccc(Cl)c2)CC1)N1CCOCC1 (configuration not stated),69*,-6,-0.35,-1,-4,0
O=C(O)c1ccc(S(=O)(=O)/N=C2\C=C(Nc3ccccc3F)C(=O)c3ccccc32)cc1,x,x,x,19,28,6
Cc1nc2ccc(S(=O)(=O)NCC(=O)Nc3cccc(F)c3)cc2s1,-2,16,0.23,-2,-5,-5
Cc1cccc(C)c1OC(=O)CN1C(=O)c2ccccc2C1=O,x,x,x,2,-12,-3
COc1ccc(NS(=O)(=O)c2ccc(NC(=O)c3ccc(CN4CCOCC4)cc3)cc2)cc1,13,29,-0.71,0,-34,-3
O=C(c1cc(-c2ccncc2)nc2ccccc12)N1CCN(c2ccccn2)CC1,17,-2,-1.2,2,60*,-1
Cc1cc(NC(=O)c2cc(-c3cccc(OCC(C)C)c3)nc3ccccc23)no1,x,x,x,1,13,-5
CC(NC(=O)CSc1nnc(-c2cccc(S(=O)(=O)N3CCCCC3)c2)o1)C12CC3CC(CC(C3)C1)C2 (configuration not stated),96*,15,0.77,0,28,-2
CCOc1ccc(-n2nnc3c(=O)n(CC(=O)N4CCCc5ccccc54)cnc32)cc1,55*,8,0.056,3,6,2
CCOC(=O)N1CCN(Cc2nc(N)nc(Nc3ccc(Oc4ccccc4)cc3)n2)CC1,10,74*,-1.5,0,x,-3
COc1cccc(O)c1CN1CCC(n2nccc2NC(=O)c2ccc3c(c2)OCO3)CC1,x,x,x,1,9,0
CCN(C(=O)CSc1nc(-c2cccs2)nc2ccccc12)C1CCS(=O)(=O)C1 (configuration not stated),x,x,x,1,x,0
COc1cccc(CC(=O)Nc2ccc3c(c2)CCC3)c1,x,x,x,1,-7,6
CC1CCN(c2ccccc2NC(=O)c2ccc([N+](=O)[O-])o2)CC1,x,x,x,1,43,8
Cc1cccc(C)c1NC(=S)NC(C)CCc1ccccc1 (configuration not stated),61*,15,-1,3,2,0
Cc1[nH]c2ccccc2c1SCC(=O)N1CCCc2ccccc21,99*,64,-0.25,2,1,0
O=c1[nH]c(C2C3CC4CC(C3)CC2C4)nc2ccccc12 (configuration not stated),1,73*,0.57,-1,4,-1
Cc1cc(C)c2sc(N(CCCN(C)C)C(=O)c3ccc(S(=O)(=O)N4CCc5ccccc5C4)cc3)nc2c1,x,x,x,1,47,-9
C/C(Cn1cnc([N+](=O)[O-])n1)=N/NC(=O)COc1c(Cl)cc(Cl)cc1Cl,23,2,0.83,-1,62*,-2
CCN1CCc2c(sc(NC(=O)c3cc4ccccc4cc3OC)c2C(N)=O)C1,x,x,x,14,58*,12
O=C(Nc1cc(S(=O)(=O)N2CCCC2)ccc1Cl)c1cc(F)c(F)c(F)c1F,x,x,x,1,x,-2
COc1ccc(SC[C@H](Cc2ccccc2)N2CC[C@@H](C)CCC2=O)cc1,x,x,x,1,x,-3

# Screening results (PubChem BioAssay)
